The source of these data is article PMC9071996 (RSC Advances, 2019).

The test system of assay [1] is MDA-MB-231 cells. The assay can be described thus: Intracellular ROS level. In kind it is cell-based, human.
Assay [2] deals with RPMI-8226 cells. Kind of assay: MTS cytotoxicity assay, RPMI-8226. The format is cell-based. The conditions noted are these: Homo sapiens, RPMI-8226, 72 h, read-out: IC50 (μM) RPMI-8226. The method, boiled down:
(§1)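 MTS viability assay in A549, MDA-MB-231 and RPMI-8226 human cancer cells. All compounds were first screened at 10 and 50 μM. Compounds that crossed a set viability threshold in this screen went on to IC50 determination.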
For orientation: Tetrazolium dyes change colour on reduction, which living cells bring about.

The test system of assay [3] is MDA-MB-231 cells. Kind of assay: Annexin V-APC/7-AAD apoptosis assay. In kind it is cell-based, human. The conditions noted are these: 72 h, control 1.98%. The method in brief: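 MDA-MB-231 cells exposed to test compound at 2.5, 5 or 10 μM for 72 h, with untreated cells as control. Cells then double-stained with Annexin V-APC and 7-AAD and analysed by flow cytometry. Annexin V+/7-AAD− cells scored as early apoptotic. 7-AAD-positive Annexin V+ cells scored as late apoptotic. Results shown as dot-plot quadrants and a histogram.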

In assay [4] the test system is GES-1 cells. The assay can be described thus: MTS cytotoxicity assay, normal GES-1 cells. The format is cell-based. The note with it: Homo sapiens, GES1, 72 h, read-out: IC50 (μM) GES-1.
Assay [5] concerns A549 cells. The assay can be described thus: MTS cytotoxicity assay, A549. The conditions noted are these: Homo sapiens, A549, 72 h, read-out: IC50 (μM) A549. The format is cell-based. The method, boiled down:
as §1

The test system of assay [6] is MDA-MB-231 cells. The assay can be described thus: MTS cytotoxicity assay, MDA-MB-231. In kind it is cell-based. The conditions noted are these: Homo sapiens, MDA-MB-231, 72 h, read-out: IC50 (μM) MBA-MD-231. The method, boiled down:
as §1

The subject of assay [7] is MDA-MB-231 cells. The assay can be described thus: Mitochondrial membrane potential assay. In kind it is cell-based, human. The note with it: 72 h, control 3.9%. The method, boiled down: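 Mitochondrial membrane potential measured by flow cytometry in MDA-MB-231 cells after 72 h with test compound at 2.5, 5 or 10 μM, against an untreated control. Red and green fluorescent populations were quantified. The green-fluorescent fraction was taken as cells with collapsed ΔΨm.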

Assay [8] deals with MDA-MB-231 cells. The assay can be described thus: Cell cycle assay. The format is cell-based, human. The note with it: 72 h, control 56.86%. The method in brief:
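Test compound applied to MDA-MB-231 cells at 2.5, 5 and 10 μM for 72 h. Cells stained with propidium iodide, and DNA content measured by flow cytometry. Percentages of cells in each cell-cycle phase were calculated against an untreated control.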

Assay [9] has as its system MDA-MB-231 cells. The assay can be described thus: Western blot of apoptosis related proteins. The note with it: 2.5, 5 and 10 μM, 72 h, vs control. The format is cell-based, human. The method in brief:
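Western blot on lysates of MDA-MB-231 cells treated for 72 h with test compound at 2.5, 5 and 10 μM, compared with untreated control. Proteins probed: Bcl-2, Bax, cytochrome C and caspase-3. β-actin served as internal reference, and band levels were analysed statistically.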
In general terms: A western blot detects proteins with antibodies after separation by electrophoresis.

SMILES strings stand for the structures.

One may read the IC50 as the point on the concentration scale where inhibition reaches its midpoint.

For `CC12CCC(c3c(-c4ccc(Cl)cc4)nc(N)nc31)C2(C)C` (stereo not drawn) [Compound 3f, 4-(4-Chlorophenyl)-8,9,9-trimethyl-5,6,7,8-tetrahydro-5,8-methanoquinazolin-2-amine], the “level of ROS (DCFH-DA positive cells)” value in assay [1] (10.0 μM, 72 h, control 5.13%) is given as 63.4%. Moreover, the “increase of ROS level in comparison to the control group” value in assay [1] (10 μM, 63.4% vs control 5.13%) is given as roughly 12 times. The IC50 in assay [2] is 8.64 ± 0.24 µM; in [4], greater than 50 µM; in [5], 7.65 ± 0.21 µM; in [6], 5 ± 0.14 µM. Besides, the results for the “Apoptosis rate (%) (total early and late)” value in assay [3] (2.5 μM) and in [3] (10 μM) were 9.47% and 57.9%, respectively. The “Percentage (%) green fluorescence (cells with a collapsed ΔΨm)” value was 10.4% in assay [7] (2.5 μM), 33.6% in assay [7] (5 μM) and 53.2% in assay [7] (10 μM). Further, the “percentage of cells in G0/G1 phase” value in assay [8] (2.5 μM) is 64.89%; in assay [8] (5 μM), 78.02%; in assay [8] (10 μM), 81.72%. Besides, in assay [9], the “expression of anti-apoptosis protein Bcl-2” value is “downregulated dose-dependently”. Further, the “expression of caspase-3” value in assay [9] is reported as “upregulation”. Further, the “expression of cytochrome C” value in [9] is reported as “upregulation”. Also, the “expression of pro-apoptotic protein Bax” value in [9] is reported as “up-regulated”.
